Only a selection was taken, and hits are over-represented in it overall.
tolC growth inh – growth inhibitors of E. coli tolC mutant, primary screen, strain BW25113 ΔtolC::kan, 384-well | OD615 | growth inhibition, % at 10 µM (by protocol) | 65,000 compounds, 2.2% hits | AID 573, 2007;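 active = growth inhibition at or above a cutoff equal to the mean over every tested compound plus 3 SD, cut at about 60% in these data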;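 also: growth measured after 20 h incubation at 37 °C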
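Test system: tolC-deleted E. coli BW25113 | Medium: LB with kanamycin 50 µg/mL | Compound dosing: Single concentration, 10 µM final per compound | Schedule: 37 °C, 20 h exposure | Measured by: OD at 615 nm | Evaluation: Percent growth inhibition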
CD11b adhes inh – inhibitors of CD11b/CD18 adhesion to fibrinogen, primary screen, K562 cells, luminescence. Integrin beta-2 (Homo sapiens) + Integrin alpha-M (Homo sapiens), P05107+P11215. ATPlite luminescence; Mn2+ added to activate the integrin. inhibition, % at 10 µM. 93,000 compounds, 0.54% hits;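 active = primary inhibition of 50% or more at 10 µM, then 40% or more on retest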
Ecoli WT expand – growth inhibitors of wild-type E. coli, primary screen, strain BW25113, expanded library, OD600. growth inhibition, % at 100 µM. AID 710, 2007. 98,000 compounds, 0.15% hits. OD600 absorbance;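 active = growth inhibition above about 50% at one test dose, limit read from the data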;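 also: growth measured after 20 h incubation at 37 °C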
Phagocytosis inh – inhibitors of macrophage phagocytosis, primary screen, imaging, J774A.1 cells, IgG beads. inhibition, % at 5 µM. 110,000 compounds, 0.07% hits. J774A.1 macrophage IgG-bead phagocytosis;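 active = inhibition above the mean of the plate negative controls plus 5 SD, cut at about 13% in these data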;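 also: phagocytic index as fraction of beads internalized from green versus red external bead signal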
CD11b adhes enh – enhancers of CD11b/CD18 adhesion to fibrinogen, primary screen, K562 cells, luminescence | ATPlite luminescence | 93,000 compounds, 0.07% hits | AID 1499, 2009 | activation, % at 10 µM;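 active = 10 µM primary screen giving 50% or more activity, confirmed by 40% or more on retest at that dose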
Large screens that a line does not name were inactive; [ ] = another dose, or the depositor's remark.

O=C(/C=C\c1cccs1)c1c(O)ccc2ccc(=O)oc12	none (no result: tolC growth inh, CD11b adhes inh, Ecoli WT expand, CD11b adhes enh)
OC(COc1ccc2ccccc2c1Br)Cn1ccnc1 (centres undefined)	tolC growth inh 98.7
O=C1OCC(CO)(CO)N=C1NNc1ccc(Cl)c(Cl)c1	Ecoli WT expand 88.0 (no result: tolC growth inh, Phagocytosis inh)
CCOC(=O)CSC1=C(C#N)C(c2ccccc2F)C(C(C)=O)=C(C)N1 (centres undefined)	none (no result: CD11b adhes inh, Phagocytosis inh, CD11b adhes enh)
CCOC(=O)N1CCC(Nc2c(OCC)c(=O)c2=O)CC1	none
CCOc1ccc(N(CC(=O)Nc2ccc(C)c(C)c2)S(=O)(=O)c2c(C)noc2C)cc1	tolC growth inh 61.5 (no result: CD11b adhes inh, Phagocytosis inh, CD11b adhes enh)
Cc1ccc(CSCC(=O)N/N=C/c2cccc(OC3CSC3)c2)cc1	none (no result: tolC growth inh, CD11b adhes inh, Ecoli WT expand, CD11b adhes enh)

High-throughput results from PubChem BioAssay.
